The list is not random: actives were taken first. Their share in the collection is about 2.4%.
PP5 primary: inhibitors of human protein phosphatase 5 (PP5); P53041; purified PP5c, OMFP substrate fluorescence; inhibition, % at 6.7 µM; 320,000 tested, 0.18% active; AID 1987;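 active = inhibition above the campaign's mean inhibition across all tested compounds plus 3 SD, cut at about 9.5% in these data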;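 also: 0% = DMSO only and 100% = 100 µM cantharidin control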
CTSL1 counter: cathepsin L1 inhibition, PFM18AAP counter-screen; AID 1906; 300,000 tested, 0.49% active; recombinant F. hepatica cathepsin L1, Z-Leu-Arg-MCA fluorescence; inhibition, % at 5.96 µM;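 active = inhibition above the mean of all tested compounds plus 3 SD, set per screening campaign, cut at about 17% in these data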;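 also: 0% = plate median of test compound wells and 100% = 1 µM Z-Phe-Ala-diazomethylketone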
Cardio protect: protects H9c2 cardiomyocytes from peroxide injury. H2O2 injury protection, ATPLite, 2 h. protection from H2O2 cell death, % at 20 µM. 360,000 tested, 0.63% active;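 active = compounds giving at least 50% protection of heart cells from peroxide-induced death in the single-dose screen, raw or plate-pattern-corrected value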;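 also: 0% = DMSO wells with peroxide and 100% = DMSO wells without peroxide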
p-CIP stab down: p/CIP protein destabilization; Q05BA5; F442A p/CIP-EGFP cells, EGFP fluorescence, 16 h; decrease of EGFP signal, % at 10 µM; 290,000 tested, 0.01% active;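 active = EGFP signal decrease of at least 30% at 10 µM or well 3 SD below plate mean, unless failing retest; inactive = the rest, including hits failing retest or dose response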
T cruzi repl: T. cruzi replication inhibition | T. cruzi beta-gal in NIH3T3, luminescence, 90 h | inhibition, % (test concentration not listed) | 300,000 tested, 1.4% active;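 active = mean inhibition across valid replicates above about 55%, limit read from the data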;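 also: signal also drops with host cell toxicity which is not excluded here; 0% = plate median of DMSO wells and 100% = zero luminescence signal; higher percent means less beta-gal luminescence so fewer parasites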
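Assay system: NIH/3T3 host cells with β-galactosidase reporter T. cruzi; input: 5,000 host fibroblasts per well; compound: single 50 nL compound addition per well in DMSO; timing: ≥90 h infection period, 3 h prior cell attachment; measured by: GalScreen β-gal luminescence, detergent lysis, 60 min; evaluation: percent inhibition of parasite-derived β-gal signal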
GASC-1 inh: human JMJD2C demethylase inhibition | Q9H3R0 | GST-JMJD2C(1-420) H3K9me3 demethylation, DELFIA europium | inhibition, % at 2.35 µM | 330,000 tested, 0.069% active | AID 2099;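 active = more than half of a compound's replicate wells show inhibition beyond 50%, single wells judged on their own value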;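 also: signal counts dimethyl H3K9 product captured on neutravidin plate; 0% = median of DMSO wells and 100% = 0.3 times that DMSO median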
Target sequence (Q9H3R0 1-420 limits assumed): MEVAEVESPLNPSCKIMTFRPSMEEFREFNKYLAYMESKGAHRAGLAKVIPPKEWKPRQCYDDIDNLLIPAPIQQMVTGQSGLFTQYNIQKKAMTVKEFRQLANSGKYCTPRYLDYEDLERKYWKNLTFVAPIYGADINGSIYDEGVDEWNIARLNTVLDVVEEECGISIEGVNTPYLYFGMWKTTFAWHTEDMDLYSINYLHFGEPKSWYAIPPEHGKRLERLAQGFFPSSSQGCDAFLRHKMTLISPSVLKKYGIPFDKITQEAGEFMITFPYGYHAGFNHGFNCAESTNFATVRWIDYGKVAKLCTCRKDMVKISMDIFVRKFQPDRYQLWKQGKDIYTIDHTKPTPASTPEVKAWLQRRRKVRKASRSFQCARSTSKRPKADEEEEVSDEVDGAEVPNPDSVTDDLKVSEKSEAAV
An asterisk follows results filed as active; ? = inconclusive; · = not tested or not shown.

SMILES	PP5 primary	CTSL1 counter	Cardio protect	p-CIP stab down	T cruzi repl	GASC-1 inh
CCN(C(=O)COC(=O)CCc1c[nH]c2ccccc12)c1c(N)n(Cc2ccccc2)c(=O)[nH]c1=O	-0.1	-4.2	-1.7	·	-11.0	?
CCNC(=O)C1(C)CCCN(Cc2csc(-c3ccccc3)n2)C1 (configuration not stated)	·	·	-0.3	·	·	·
O=C(CSc1ccccc1)N1CCN(c2ccc(F)cc2)CC1	-2.1	17.4*	-1.7	·	3.8	-1.5
COc1ccc(NC(=O)N2CCCC(CCC(=O)N(C)CCc3ccccn3)C2)cc1 (configuration not stated)	3.7	70.4*	2.6	-4.5	24.6	-17.3
CN(Cc1ccccc1)C(=O)C1CCCN(Cc2cccc(Cl)c2)C1 (configuration not stated)	-0.3	-0.2	14.1	8.5	59.6*	5.8
Cc1ccc2[nH]cc(/C=C/c3cc[n+](C)cc3)c2c1	·	·	-7.0	-483.4	58.8*	1.8
COCC(=O)N[C@@H]1c2cc(OC)c(OC)cc2C[C@H]1OCc1ccccc1	·	·	4.9	·	·	·
COc1ccc(-c2oc(=O)c3cc(OC)c(OC)cc3c2C#CCCO)cc1	·	·	66.5*	·	·	27.3
COc1cccc(/C=N/NC(=O)c2c(C)nc3ccc(Br)cn23)c1O	0.2	3.4	58.5*	-4.0	69.3*	9.4
COc1cc(C(=O)Nc2ccc(NC(=O)C3CCCCC3)nc2)cc(OC)c1OC	·	·	3.7	-4.6	6.0	-24.2
CCN1CCN(CC(O)COCCOc2ccc(Br)cc2)CC1 (configuration not stated)	-0.3	7.1	-5.1	-6.6	20.5	12.2
CC(C)COC(=O)N1CC(O)CC1C(=O)Nc1ccc2c(c1)OCO2 (configuration not stated)	0.5	·	-0.7	·	·	-4.3
CCNc1ccc(C(=O)OCC(=O)Nc2cc(C)on2)cc1[N+](=O)[O-]	0.9	·	0.4	·	·	·
CCOC(=O)c1c(NC(=O)Cn2cc([N+](=O)[O-])cn2)sc2c1CCC2	-1.6	4.1	-4.8	3.5	9.2	-5.2
CCOc1cc(/C=C(/C#N)c2nc3ccccc3[nH]2)ccc1Oc1ccc([N+](=O)[O-])cn1	1.4	0.4	-11.1	-10.2	36.3	-2.3
Nn1c(SCC(=O)NCC2CCCO2)nnc1-c1ccco1 (configuration not stated)	·	·	-4.2	·	·	-7.5
Cc1ccc(S(=O)(=O)c2c(N)n(/N=C/c3ccco3)c3nc4ccccc4nc23)cc1	1.4	0.8	2.7	-97.8	78.5*	-2.9
COc1cc(/C=C(/C#N)c2ccc(C)cc2)ccc1Oc1ccc([N+](=O)[O-])cn1	3.2	-7.1	-8.6	0.3	71.5*	-3.1
O=C(Nc1ccc2ccccc2c1)C(c1ccccc1)C1CCCC1 (configuration not stated)	2.3	-1.8	-12.1	-5.3	63.7*	-1.1
Cc1ccc2c(C(=O)CN3CCN(C(=O)c4ccco4)CC3)c(C)[nH]c2c1	2.4	-0.9	4.0	-1.6	9.2	3.6
CN(C)CCCN(C(=O)COc1ccc(Cl)cc1)c1nc2c(F)cccc2s1	1.0	-0.5	5.2	-2.6	80.0*	0.7
CCOC(=O)C1=CCC(c2ccccc2)N(S(=O)(=O)c2ccccc2C)C1 (configuration not stated)	·	·	1.0	·	·	·
CCc1ccc(NC(=O)C(C)Sc2ccc(S(=O)(=O)N3CCN(C)CC3)cn2)cc1 (configuration not stated)	-0.8	·	-9.0	·	·	-0.2
COc1cccc(CN(C)C(=O)c2[nH]c(C)c(C(C)=O)c2C)c1OC	-0.3	-0.6	-4.7	-5.8	-10.8	6.6
N#C/C(=C\Nc1ccc2c(c1)OCCO2)C(=O)NCc1ccco1	-0.8	1.8	-1.8	-2.7	-9.1	2.0
SMILES	PP5 primary	CTSL1 counter	Cardio protect	p-CIP stab down	T cruzi repl	GASC-1 inh
CCOC(=O)N1CCN(C(=O)c2ccc3c(c2)N=C(C)c2cc(Cl)ccc2S3)CC1	2.0	-5.6	-0.9	5.0	-5.5	-2.5
O=C(NCCCn1ccnc1)C(=O)NCC(c1cccnc1)N1CCN(c2ccc(F)cc2)CC1 (configuration not stated)	-2.7	1.9	-3.9	-14.5	40.0	-14.5
Cc1cc(Cl)c(OCCOCCN2CCN(C)CC2)c(Br)c1	0.9	4.7	0.8	-4.6	58.7*	-1.5
CN1CCN(CC(O)COCCOc2ccc(Br)cc2)CC1 (configuration not stated)	2.9	-6.7	-0.8	1.6	58.9*	3.2
COc1ccc(/C=N\NC(=O)c2c(C)nc3ccc(Br)cn23)cc1	0.2	3.8	59.9*	-1.1	-15.3	0.2
COc1ccc(C2C(O)C(c3c[nH]c4ccccc34)=NN2C(=O)CCl)cc1 (configuration not stated)	1.7	43.3*	-9.3	-18.9	32.0	1.9
CC(C)(C)C(=O)/C=c1\s/c(=C\c2ccc(-c3ccc([N+](=O)[O-])cc3)o2)c(=O)n1CC(=O)NC(N)=O	2.1	8.9	52.5*	-197.3	27.1	-4.1
CN(C)C=NC(=O)c1cc(C(=O)c2ccc(Cl)cc2)c[nH]1	0.4	17.6*	0.5	-4.9	-7.3	4.2
CCOC(=O)CC1C(=O)NCCN1C(=S)NC(=O)c1ccc(C)c(Br)c1 (configuration not stated)	·	·	4.2	·	·	·
COc1cc2c(cc1OC)C(C1C(=O)CC(C)(C)CC1=O)N(C(=O)CCl)CC2 (configuration not stated)	-3.5	17.4*	-0.6	-5.4	-13.4	2.4
CCN(C(=O)COC(=O)CCC(=O)c1ccc(Cl)cc1)c1c(N)n(Cc2ccccc2)c(=O)[nH]c1=O	·	·	1.6	·	·	·
CN(C(=O)COC(=O)CCc1nc2ccccc2c(=O)[nH]1)C1CCS(=O)(=O)C1 (configuration not stated)	0.2	2.8	29.5	-3.3	-2.4	11.8
Cc1ccc(S(=O)(=O)NCCSCc2ccccc2)cc1	-0.9	7.4	-16.4	-5.8	-5.6	6.4
Cc1cccc(CCNS(=O)(=O)c2ccc3c(c2)NC(=O)CS3)c1	2.9	-2.6	-7.3	-15.8	-3.3	-2.0
COC(=O)c1ccc(COc2ccc(/C=C(\C#N)c3nc4ccccc4[nH]3)cc2OC)o1	4.0	4.9	70.4*	-15.6	39.5	3.6
Cc1nn(Cc2ccccc2Cl)c(C)c1NC(=O)CCCn1nc([N+](=O)[O-])c(Cl)c1C	3.0	-2.2	0.1	-22.4	70.6*	-5.8
COc1ccc(CC(=O)Nc2nc(OCCN3CCCC3=O)cnc2-c2cccc(C(F)(F)F)c2)cc1	·	·	0.8	·	·	·
CCN(CC(=O)NCc1cccs1)C(=O)c1ccc([N+](=O)[O-])o1	-0.8	1.4	5.8	·	63.5*	1.9
N#Cc1ccc(OCC(=O)NCC2(N3CCCCC3)CCCCC2)cc1	-0.1	4.7	2.2	6.5	4.6	-6.7
O=C(CC(c1ccccc1)C1CCCCC1=O)c1ccco1 (configuration not stated)	-1.6	4.5	6.7	1.4	-3.8	0.1
O=[N+]([O-])c1ccc(CN2CCN(Cc3c[nH]c4ccccc34)CC2)cc1	2.4	0.0	0.1	6.7	55.8*	-0.4

Bioassay records from PubChem BioAssay.
